Only some compounds are listed: those with a hit (about 2% of all), similar ones and a draw of the others.
TNF death inh = inhibitors of TNF-alpha induced necroptosis in Jurkat FADD-/- cells; Jurkat FADD-/- TNF necroptosis rescue, ATP luminescence, 24 h; 0 = TNF only, 100 = no-TNF cells; activation (protection from cell death), % at 10 µM; 0.068% of 220,000 active; AID 463075;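 active means activation, meaning protection from cell death, of at least 50% relative to plate controls; inactive means activation below 50%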;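 further: necroptosis triggered by 40 ng/mL TNF-alpha added together with compound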
Hep lipid drop = hepatic lipid droplet formation modulation; AML12 mouse hepatocytes, oleate lipid droplets, BODIPY imaging; inhibition, % at 6.5 µM; 0.4% of 240,000 active;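 active means lipid droplet intensity inhibited by at least 50%, with more than 500 cells counted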
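Technique: fluorescence imaging, 20x objective, two fields per well / Assay system: AML12 hepatocytes (mouse) / Measure: % inhibition of lipid droplet signal / Doses: 6.5 µM single-point dosing / Incubation: overnight exposure / Reagent: 100 µM oleic acid challenge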
TbHK1 inh = blocks Trypanosoma brucei hexokinase 1 activity. inhibition, % at 10 µM. AID 1430. 0.11% of 220,000 active. recombinant TbHK1, G6PDH-coupled NADH A340;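 active means inhibition of 50% or more in the single-dose primary screen; inactive means inhibition below 50%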
RBBP9 inhibitor = inhibitors of human serine hydrolase RBBP9; 0.2% of 220,000 active; inhibition, % at 7.94 µM; recombinant RBBP9, FP-Rh probe fluorescence polarization; O75884; AID 1515;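 active means inhibition above the campaign mean of all tested compounds plus 3 SD, cut at about 14% in these data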;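 further: plate controls were DMSO wells with RBBP9 for no effect and wells lacking RBBP9 protein for full effect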
Target sequence (O75884 whole entry, looked up): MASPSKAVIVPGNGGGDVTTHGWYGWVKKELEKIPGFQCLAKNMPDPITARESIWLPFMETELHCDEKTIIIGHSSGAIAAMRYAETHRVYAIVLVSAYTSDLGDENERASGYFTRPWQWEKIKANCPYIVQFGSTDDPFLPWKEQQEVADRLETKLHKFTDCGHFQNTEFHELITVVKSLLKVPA
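Material: RBBP9 protein. Amount: RBBP9 at 2.5 µM in dispensed solution, before mixing. Schedule: 30 min then 45 min, 25 °C. Medium: Tris buffer pH 8.0, NaCl, Pluronic. Measured by: fluorescence polarization. Measure: percent inhibition from mP, scaled between DMSO and no-protein wells. Replication: one well per compound.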
M18AAP inhibitor = PfM18AAP enzyme inhibition | recombinant PfM18AAP, H-Glu-NHMec fluorogenic cleavage | inhibition, % at 7.35 µM | 1.2% of 290,000 active;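 active means inhibition above the campaign mean inhibition over all tested compounds plus 3 SD, cut at about 28% in these data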;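 further: 0% = plate median of test compound wells and 100% = 2 mM ZnCl2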
zVAD death inh = L929 zVAD cell death inhibition; L929 zVAD necroptosis rescue, ATP luminescence, 24 h; with zVAD 60 µM; viability rescue, % at 10 µM; 0.38% of 220,000 active; AID 1377;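 active means activation, scaled between plate controls, above about 75%, limit read from the data; inactive means activation under that limit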;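 further: 0% = zVAD with DMSO and 100% = DMSO alone without zVAD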
RBBP9 confirm = confirmation of human RBBP9 inhibitors. 36% of 410 active. shares compounds with RBBP9 inhibitor. AID 1537. recombinant RBBP9, FP-Rh probe fluorescence polarization. inhibition, % at 7.94 µM;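 active means inhibition above the hit cutoff derived for the primary screen, cut at about 15% in these data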;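 further: 0% = RBBP9 with DMSO and 100% = wells lacking RBBP9 protein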
The depositor's hits bear a star.

Results for O=Nc1c(O)[nH]c2ccc(Cl)cc12 ?
TNF death inh: -2; Hep lipid drop: -4; TbHK1 inh: 1; RBBP9 inhibitor: 15*; M18AAP inhibitor: 4; zVAD death inh: 44; RBBP9 confirm: 29*

Results for CC1CN(c2ccccc2)CCN1Cc1nc(Cc2ccccc2)no1 (stereo unspecified) ?
TNF death inh: 2; Hep lipid drop: -14; TbHK1 inh: -6; RBBP9 inhibitor: -5; M18AAP inhibitor: -9; zVAD death inh: 3

What do the screens show for `CCOc1cccc(CN2CCN(Cc3ccc(C)o3)C(CCO)C2)c1O` (stereo unspecified)?
TNF death inh: 1; Hep lipid drop: -7; TbHK1 inh: 0; RBBP9 inhibitor: 15*; M18AAP inhibitor: 0; zVAD death inh: -1; RBBP9 confirm: 1

How did O=C1CCC/C(=N/NC(=O)c2ccc(NS(=O)(=O)c3cccs3)cc2)C1 do in these assays?
TNF death inh: 0; Hep lipid drop: -3; TbHK1 inh: -6; RBBP9 inhibitor: -4; M18AAP inhibitor: 23; zVAD death inh: -1

How did Cc1nc2cc(NC(=O)N(C)c3ccc4ccccc4c3)ccc2o1 do in these assays?
TNF death inh: -2; Hep lipid drop: 0; TbHK1 inh: -5; RBBP9 inhibitor: 16*; M18AAP inhibitor: 25; zVAD death inh: 0; RBBP9 confirm: 5

What do the screens show for `O=C(CN1CCNCC1)Nc1ccc(Oc2ccccc2)cc1`?
TNF death inh: 0; TbHK1 inh: 4; RBBP9 inhibitor: 15*; M18AAP inhibitor: -13; zVAD death inh: 0; RBBP9 confirm: 24*

Results for COc1ccccc1N1CCN(Cc2cc3c(cc2O)OCO3)CC1 ?
Hep lipid drop: -10; M18AAP inhibitor: 16

How did CCOC(=O)C1CCCN(C(=S)Nc2ccc(F)cc2)C1 (stereo unspecified) do in these assays?
TNF death inh: 1; Hep lipid drop: 0; TbHK1 inh: -4; RBBP9 inhibitor: 23*; M18AAP inhibitor: -9; zVAD death inh: 0; RBBP9 confirm: 0

How did Cc1ccc(CS/C(Nc2ccccc2C)=C(\C#N)C(N)=O)c(C)c1 do in these assays?
TNF death inh: 2; Hep lipid drop: 9; TbHK1 inh: 19; RBBP9 inhibitor: 0; M18AAP inhibitor: -8; zVAD death inh: 1

Results for CC(=O)c1c(C)[nH]c(C(=O)Nc2ccc(C)c(S(=O)(=O)N(C)C)c2)c1C ?
TNF death inh: 0; Hep lipid drop: 4; TbHK1 inh: 7; RBBP9 inhibitor: -5; M18AAP inhibitor: 3; zVAD death inh: 3

Results for COc1cccc2sc3ccc(C#CC4(N)CCCCC4)cc3c(=O)c12 ?
Hep lipid drop: 1; M18AAP inhibitor: 10

How did CCOC(=O)N1CCN(C(=O)c2ccc3c(=O)n4c(nc3c2)CCCCC4)CC1 do in these assays?
TNF death inh: 0; TbHK1 inh: -1; RBBP9 inhibitor: -6; M18AAP inhibitor: 0; zVAD death inh: 0

What do the screens show for `O=C(CSc1nnc(NC(=O)c2c(F)cccc2F)s1)NC1CC1`?
Hep lipid drop: -15; M18AAP inhibitor: -1

What do the screens show for `Cc1cc(N2CCCCCC2)n2nc(C)c(-c3ccccc3)c2n1`?
Hep lipid drop: 9; M18AAP inhibitor: 0

How did NC(=O)N/N=C/c1ccc(OCc2cccc(Cl)c2)cc1 do in these assays?
TNF death inh: -2; Hep lipid drop: 8; TbHK1 inh: -5; RBBP9 inhibitor: -7; M18AAP inhibitor: -6; zVAD death inh: 0

What do the screens show for `Cc1nn(-c2ccccc2)c(Cl)c1/C=N/NC(=O)CNC(=O)c1ccccc1Cl`?
TNF death inh: 8; Hep lipid drop: 4; TbHK1 inh: 0; RBBP9 inhibitor: 39*; M18AAP inhibitor: 0; zVAD death inh: 52; RBBP9 confirm: 3

What do the screens show for `CCCCNC(=O)c1c(C)cc(=O)oc1C`?
TNF death inh: -1; Hep lipid drop: -8; TbHK1 inh: -36; RBBP9 inhibitor: 16*; M18AAP inhibitor: -3; zVAD death inh: 0; RBBP9 confirm: -2

Screening results from PubChem BioAssay.
